Key:
[1] = test system: MCF7; test: Cytotoxicity against human MCF7 cells assessed as reduction in cell viability after 48 hrs by SRB colorimetric assay; assay type: functional, cell-based; settings: MCF7, 48 h
Outline: (§1)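 MCF-7 from ATCC and its stepwise ADR-selected resistant subline, grown in RPMI-1640 with 10% FBS and penicillin/streptomycin at 37 °C, 5% CO2. 1 × 10^4 cells/well exposed to graded compound concentrations for 48 h. Cells fixed with 10% TCA, stained with 0.4% SRB in 1% acetic acid, dye extracted with 10 mM Tris base, OD read at 490 nm. Taxol positive control.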

[2] = Cytotoxicity against human MCF7/ADR cells assessed as reduction in cell viability after 48 hrs by SRB colorimetric assay; assay type: functional, cell-based; settings: NCI/ADR-RES; outline: as §1
[3] = biological target: T1, ATP-dependent translocase ABCB1 (Homo sapiens, UniProt P08183); test: Inhibition of P-gp in human MCF7/ADR cells assessed as reversal of multidrug resistance by measuring relative enhancement intensity for adriamycin-induced cytotoxicity at 10 uM after 48 hrs by SRB colorimetric assay; assay type: cell-based; design: scale not given: the % may be the effect or the level left; settings: nci/adr-res
T1 sequence (P08183 whole entry): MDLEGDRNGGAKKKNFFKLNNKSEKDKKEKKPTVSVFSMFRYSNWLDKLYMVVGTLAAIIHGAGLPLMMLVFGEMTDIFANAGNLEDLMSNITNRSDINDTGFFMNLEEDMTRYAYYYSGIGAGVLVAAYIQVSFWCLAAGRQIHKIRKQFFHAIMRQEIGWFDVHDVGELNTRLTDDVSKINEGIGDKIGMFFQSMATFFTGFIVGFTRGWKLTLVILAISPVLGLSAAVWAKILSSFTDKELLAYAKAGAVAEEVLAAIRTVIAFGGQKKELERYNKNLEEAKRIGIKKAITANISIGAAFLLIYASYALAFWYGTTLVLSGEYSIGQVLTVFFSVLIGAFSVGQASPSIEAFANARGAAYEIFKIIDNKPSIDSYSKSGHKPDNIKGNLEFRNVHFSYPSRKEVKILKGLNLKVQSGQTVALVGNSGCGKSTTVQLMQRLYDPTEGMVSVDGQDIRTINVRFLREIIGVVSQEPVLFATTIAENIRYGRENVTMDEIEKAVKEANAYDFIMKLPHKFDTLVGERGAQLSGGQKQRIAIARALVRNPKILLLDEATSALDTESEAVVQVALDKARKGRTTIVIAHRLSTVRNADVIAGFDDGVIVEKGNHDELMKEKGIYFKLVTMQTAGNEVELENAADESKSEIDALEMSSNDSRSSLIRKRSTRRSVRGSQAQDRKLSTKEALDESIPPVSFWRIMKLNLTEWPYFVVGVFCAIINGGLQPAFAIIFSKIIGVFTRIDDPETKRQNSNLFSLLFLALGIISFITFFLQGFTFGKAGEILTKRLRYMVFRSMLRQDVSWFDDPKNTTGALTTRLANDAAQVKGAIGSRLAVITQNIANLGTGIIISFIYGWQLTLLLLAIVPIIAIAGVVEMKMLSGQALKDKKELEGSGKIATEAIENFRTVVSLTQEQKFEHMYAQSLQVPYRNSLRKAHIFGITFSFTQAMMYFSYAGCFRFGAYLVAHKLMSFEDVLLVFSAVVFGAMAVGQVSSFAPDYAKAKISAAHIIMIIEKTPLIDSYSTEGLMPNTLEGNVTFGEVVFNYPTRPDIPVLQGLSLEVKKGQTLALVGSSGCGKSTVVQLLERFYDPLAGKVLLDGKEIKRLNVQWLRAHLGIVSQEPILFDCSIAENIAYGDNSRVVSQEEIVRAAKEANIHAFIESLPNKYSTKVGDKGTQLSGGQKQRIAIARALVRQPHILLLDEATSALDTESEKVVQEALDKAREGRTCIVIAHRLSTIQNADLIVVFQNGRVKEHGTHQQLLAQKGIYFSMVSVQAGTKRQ

[4] = test system: NCI/ADR-RES; test: Inhibition of P-gp in human MCF7/ADR cells assessed as reversal of multidrug resistance at 10 uM by measuring ratio of EC50(adriamycin)/EC50(adriamycin + compound) after 48 hrs by SRB colorimetric assay; assay type: cell-based
[5] = biological target: T1, ATP-dependent translocase ABCB1; test: Inhibition of P-gp in human MCF7/ADR cells assessed as forward scatter count of cells at 2 uM pre-treated for 1 hr at 37 degC followed by incubation with Rh123 for 1 hr by flow cytometry (reference value: 142.5 No unit); assay type: cell-based; settings: nci/adr-res
[6] = biological target: T1, ATP-dependent translocase ABCB1; test: Inhibition of P-gp in human MCF7/ADR cells assessed as forward scatter count of cells at 10 uM pre-treated for 1 hr at 37 degC followed by incubation with Rh123 for 1 hr by flow cytometry (reference value: 142.5 No unit); assay type: cell-based; settings: nci/adr-res
[7] = biological target: T1, ATP-dependent translocase ABCB1; test: Inhibition of P-gp in human MCF7/ADR cells assessed as forward scatter count of cells at 20 uM pre-treated for 1 hr at 37 degC followed by incubation with Rh123 for 1 hr by flow cytometry (reference value: 142.5 No unit); assay type: cell-based; settings: nci/adr-res
[8] = biological target: T1, ATP-dependent translocase ABCB1; test: Inhibition of P-gp in human MCF7/ADR cells assessed as side scatter count of cells at 2 uM pre-treated for 1 hr at 37 degC followed by incubation with Rh123 for 1 hr by flow cytometry (reference value: 100.6 No unit); assay type: cell-based; settings: nci/adr-res
[9] = biological target: T1, ATP-dependent translocase ABCB1; test: Inhibition of P-gp in human MCF7/ADR cells assessed as side scatter count of cells at 10 uM pre-treated for 1 hr at 37 degC followed by incubation with Rh123 for 1 hr by flow cytometry (reference value: 100.6 No unit); assay type: cell-based; settings: nci/adr-res
[10] = biological target: T1, ATP-dependent translocase ABCB1; test: Inhibition of P-gp in human MCF7/ADR cells assessed as side scatter count of cells at 20 uM pre-treated for 1 hr at 37 degC followed by incubation with Rh123 for 1 hr by flow cytometry (reference value: 100.6 No unit); assay type: cell-based; settings: nci/adr-res
[11] = biological target: T1, ATP-dependent translocase ABCB1; test: Inhibition of P-gp in human MCF7/ADR cells assessed as mean fluorescence intensity of cells at 2 uM pre-treated for 1 hr at 37 degC followed by incubation with Rh123 for 1 hr by flow cytometry (reference value: 108.1 +/- 43.9 No unit); assay type: cell-based; settings: nci/adr-res
[12] = biological target: T1, ATP-dependent translocase ABCB1; test: Inhibition of P-gp in human MCF7/ADR cells assessed as mean fluorescence intensity of cells at 10 uM pre-treated for 1 hr at 37 degC followed by incubation with Rh123 for 1 hr by flow cytometry (reference value: 108.1 +/- 43.9 No unit); assay type: cell-based; settings: nci/adr-res
[13] = biological target: T1, ATP-dependent translocase ABCB1; test: Inhibition of P-gp in human MCF7/ADR cells assessed as mean fluorescence intensity of cells at 20 uM pre-treated for 1 hr at 37 degC followed by incubation with Rh123 for 1 hr by flow cytometry (reference value: 108.1 +/- 43.9 No unit); assay type: cell-based; settings: nci/adr-res
[14] = biological target: T1, ATP-dependent translocase ABCB1; test: Inhibition of P-gp in human MCF7/ADR cells assessed as peak fluorescence intensity of cells at 2 uM pre-treated for 1 hr at 37 degC followed by incubation with Rh123 for 1 hr by flow cytometry (reference value: 87.3 No unit); assay type: cell-based; settings: nci/adr-res
[15] = biological target: T1, ATP-dependent translocase ABCB1; test: Inhibition of P-gp in human MCF7/ADR cells assessed as peak fluorescence intensity of cells at 10 uM pre-treated for 1 hr at 37 degC followed by incubation with Rh123 for 1 hr by flow cytometry (reference value: 87.3 No unit); assay type: cell-based; settings: nci/adr-res
[16] = biological target: T1, ATP-dependent translocase ABCB1; test: Inhibition of P-gp in human MCF7/ADR cells assessed as peak fluorescence intensity of cells at 20 uM pre-treated for 1 hr at 37 degC followed by incubation with Rh123 for 1 hr by flow cytometry (reference value: 87.3 No unit); assay type: cell-based; settings: nci/adr-res
[17] = biological target: T1, ATP-dependent translocase ABCB1; test: Inhibition of P-gp in human MCF7/ADR cells assessed as mean fluorescence intensity of cells pre-treated for 1 hr at 37 degC followed by incubation with Rh123 for 1 hr by flow cytometry; assay type: cell-based; settings: nci/adr-res
[18] = Inhibition of P-gp in human MCF7/ADR cells assessed as reversal of multidrug resistance at 10 uM by measuring EC50 for adriamycin-induced cytotoxicity after 48 hrs by SRB colorimetric assay; settings: nci/adr-res
[19] = Lipophilicity, log P of the compound; assay type: physicochemical; settings: octanol/water

C=C1CC[C@H]2[C@@H](/C=C(\C)C(=O)[C@@]3(O)C[C@H](C)[C@H](OC(=O)c4ccccc4)[C@@H]3[C@H]1OC(=O)c1ccccc1)C2(C)C
IC50 [1]: 13.2 µM | IC50 [2]: 63.8 µM | Activity [3]: 23.9% | Ratio EC50 [4]: 34.4 | Activity [5]: 146.8 | Activity [6]: 144.5 | Activity [7]: 148.1 | Activity [8]: 102.7 | Activity [9]: 104.4 | Activity [10]: 102 | Flu intensity [11]: 197.5 | Flu intensity [12]: 204.8 | Flu intensity [13]: 204.8 | Activity [14]: 215.4 | Activity [15]: 215.4 | Activity [16]: 196.8

C=C1CC[C@H]2[C@@H](/C=C(\C)C(=O)[C@@]3(O)C[C@H](C)[C@H](O)[C@@H]3[C@H]1OC(=O)Cc1cccc3ccccc13)C2(C)C
IC50 [1]: 10.5 µM | IC50 [2]: 33.7 µM | Activity [3]: 15.5% | Ratio EC50 [4]: 16 | Activity [5]: 134.9 | Activity [6]: 148.5 | Activity [7]: 138.7 | Activity [8]: 96.3 | Activity [9]: 102.2 | Activity [10]: 94.2 | Flu intensity [11]: 141.1 | Flu intensity [12]: 168.1 | Flu intensity [13]: 182.1 | Activity [14]: 131.1 | Activity [15]: 196.8 | Activity [16]: 205.9

C=C1CC[C@H]2[C@@H](/C=C(\C)C(=O)[C@@]3(O)C[C@H](C)[C@H](OC(=O)CC)[C@@H]3[C@H]1OC(=O)Cc1cccc3ccccc13)C2(C)C
IC50 [1]: 9.73 µM | IC50 [2]: 75.7 µM | Activity [3]: 14.4% | Ratio EC50 [4]: 28.6 | Activity [5]: 138.5 | Activity [6]: 137.9 | Activity [7]: 131.4 | Activity [8]: 94.8 | Activity [9]: 101.2 | Activity [10]: 100.9 | Flu intensity [11]: 149.4 | Flu intensity [12]: 167.8 | Flu intensity [13]: 204.6 | Activity [14]: 143.5 | Activity [15]: 188.2 | Activity [16]: 235.8 | inhibition (INH) [17]: Dose-dependent effect

C=C1CC[C@H]2[C@@H](/C=C(\C)C(=O)[C@@]3(O)C[C@H](C)[C@H](OC(=O)CCC)[C@@H]3[C@H]1OC(=O)CCC)C2(C)C
IC50 [1]: 18.5 µM | IC50 [2]: 50.9 µM | Activity [3]: 4% | Ratio EC50 [4]: 2.4 | EC50 [18]: 14.49 µM

COc1ccc(CCN(C)CCCC(C#N)(c2ccc(OC)c(OC)c2)C(C)C)cc1OC (stereo unspecified)
Activity [3]: 8.4% | Ratio EC50 [4]: 7.1 | Activity [7]: 137.4 | Activity [10]: 92.2 | Flu intensity [13]: 170 | Activity [16]: 157.1

C=C1CC[C@H]2[C@@H]([C@@H]3O[C@]4(C[C@H](C)[C@H](OC(C)=O)[C@@H]4[C@H]1OC(C)=O)C(=O)[C@H]3C)C2(C)C
IC50 [1]: 12.7 µM | IC50 [2]: > 100 µM | Activity [3]: 13% | Ratio EC50 [4]: 10.7 | logP [19]: 3.4 | EC50 [18]: 3.23 µM

Source: ChEMBL document CHEMBL3425486, “Lathyrol diterpenes as modulators of P-glycoprotein dependent multidrug resistance: structure-activity relationship studies on Euphorbia factor L3 derivatives” (J Med Chem, 2015)
